Assay results taken from ChEMBL document CHEMBL1255403, “Genetic dissection of azole resistance mechanisms in Candida albicans and their validation in a mouse model of disseminated infection” (2010).
In brackets after ≈: the same amount, converted by molar mass.

Columns and labels:
Assay type in all cases: functional
Candida albicans [1] = assay: Antibacterial activity against Fluconazole resistant Candida albicans DSY3608 containing tac1delta/delta ERG11-1/ERG11-1 (TAC1-1) genotype by EUCAST standards based broth microdilution method
How it was run: (§1)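 Cells grew overnight in YEPD at 30°C and were diluted to 5 × 10^4 cells/ml in RPMI 1640 (MOPS 0.165 M, pH 7, 2% glucose, 1% DMSO). Drug from aqueous stock was 100-fold diluted. Plates ran 24 h at 35°C and were read at 450 nm. MIC was the concentration giving >50% OD decrease versus drug-free control.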

Candida albicans [2] = assay: Antibacterial activity against Fluconazole resistant Candida albicans DSY3706 containing tac1delta/delta ERG11-1/ERG11-1 genotype infected in BALB/c mouse assessed as reduction in kidney microbial burden administered intraperitoneally 1 hr post bacterial challenge measured 3 days post infection
How it was run: (§2)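 At 72 h the left kidney was homogenised in saline and viable counts taken as log10 CFU/g. ED50 was the dose lowering the mean burden >1.5 log below controls.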

Candida albicans [3] = assay: Antibacterial activity against Fluconazole resistant Candida albicans DSY296 overexpressing multidrug transporter gene CDR1 and CDR2 and containing ERG11 G464S mutation by EUCAST standards based broth microdilution method; how it was run: as §1
Candida albicans [4] = assay: […] activity against Fluconazole resistant Candida albicans DSY3752 containing (TAC1-5/TAC1-5 ERG11-1/ERG11-1) genotype by EUCAST standards based broth microdilution method sCandida albicans DSY294
Candida albicans [5] = assay: Antibacterial activity against azole-susceptible Candida albicans DSY294 containing CIp10 to restore URA3 function infected in BALB/c mouse assessed as reduction in kidney microbial burden administered intraperitoneally 1 hr post bacterial challenge measured 3 days post infection; how it was run: as §2
Candida albicans [6] = assay: Antibacterial activity against Fluconazole resistant Candida albicans DSY3604 containing tac1delta/delta ERG11-1/ERG11-5 genotype by EUCAST standards based broth microdilution method sCandida albicans DSY294
Candida albicans [7] = assay: Antibacterial activity against Fluconazole resistant Candida albicans DSY3606 containing tac1delta/delta ERG11-1/ERG11-1 (TAC1-5) genotype infected in BALB/c mouse assessed as effect on infection outcome score administered intraperitoneally 1 hr post bacterial challenge measured 3 days post infection
How it was run: (§3)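 Intravenous infection of female BALB/c mice with a strain-specific inoculum. […] ED50 was derived from the 3-day infection outcome score at 72 h.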

Candida albicans [8] = assay: Antibacterial activity against Fluconazole resistant Candida albicans DSY3083 containing tac1delta/delta genotype containing CIp10 to restore URA3 function infected in BALB/c mouse assessed as reduction in kidney microbial burden administered intraperitoneally 1 hr post bacterial challenge measured 3 days post infection; how it was run: as §2
Candida albicans [9] = assay: Antibacterial activity against Fluconazole resistant Candida albicans DSY3606 containing tac1delta/delta ERG11-1/ERG11-1 (TAC1-5) genotype by EUCAST standards based broth microdilution method; how it was run: as §1
Candida albicans [10] = assay: Antibacterial activity against Fluconazole resistant Candida albicans DSY296 overexpressing multidrug transporter gene CDR1 and CDR2 and containing ERG11 G464S mutation containing CIp10 to restore URA3 function infected in BALB/c mouse assessed as effect on infection outcome score administered intraperitoneally 1 hr post bacterial challenge measured 3 days post infection; how it was run: as §3
Candida albicans [11] = assay: Antibacterial activity against Fluconazole resistant Candida albicans DSY3706 containing tac1delta/delta ERG11-1/ERG11-1 genotype infected in BALB/c mouse administered intraperitoneally 1 hr post bacterial challenge measured 3 days post infection
How it was run: (§4)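 Female BALB/c mice (18–22 g) infected i.v. with a saline suspension of NGY-grown yeast. The challenge inoculum was strain-specific, set by pilot dose-finding. […] Endpoint at 72 h. Median of ED50s from kidney burden, weight change and outcome score.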

Candida albicans [12] = assay: Antibacterial activity against Fluconazole resistant Candida albicans DSY296 overexpressing multidrug transporter gene CDR1 and CDR2 and containing ERG11 G464S mutation containing CIp10 to restore URA3 function infected in BALB/c mouse assessed as weight change administered intraperitoneally 1 hr post bacterial challenge measured 3 days post infection
Candida albicans [13] = assay: Antibacterial activity against Fluconazole resistant Candida albicans DSY3083 containing tac1delta/delta genotype containing CIp10 to restore URA3 function infected in BALB/c mouse assessed as weight change administered intraperitoneally 1 hr post bacterial challenge measured 3 days post infection
Candida albicans [14] = assay: Antibacterial activity against Fluconazole resistant Candida albicans DSY3083 containing tac1delta/delta genotype containing CIp10 to restore URA3 function infected in BALB/c mouse assessed as effect on infection outcome score administered intraperitoneally 1 hr post bacterial challenge measured 3 days post infection; how it was run: as §3
Candida albicans [15] = assay: Antibacterial activity against azole-susceptible Candida albicans DSY294 containing CIp10 to restore URA3 function infected in BALB/c mouse assessed as weight change administered intraperitoneally 1 hr post bacterial challenge measured 3 days post infection
How it was run: (§5)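 Female BALB/c mice (18 to 22 g) infected i.v. with saline suspension of C. albicans grown overnight in NGY medium. […] Percentage body weight change over 3 days; ED50 = dose reducing mean weight change below 50% of controls.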

Candida albicans [16] = assay: Antibacterial activity against Fluconazole resistant Candida albicans DSY3706 containing tac1delta/delta ERG11-1/ERG11-1 genotype infected in BALB/c mouse assessed as effect on infection outcome score administered intraperitoneally 1 hr post bacterial challenge measured 3 days post infection; how it was run: as §3
Candida albicans [17] = assay: Antibacterial activity against Fluconazole resistant Candida albicans DSY296 overexpressing multidrug transporter gene CDR1 and CDR2 and containing ERG11 G464S mutation containing CIp10 to restore URA3 function infected in BALB/c mouse assessed as reduction in kidney microbial burden administered intraperitoneally 1 hr post bacterial challenge measured 3 days post infection; how it was run: as §2
Candida albicans [18] = assay: […] activity against Fluconazole resistant Candida albicans DSY3608 containing tac1delta/delta ERG11-1/ERG11-1 (TAC1-1) genotype by EUCAST standards based broth microdilution method sCandida albicans DSY294
Candida albicans [19] = assay: Antibacterial activity against Fluconazole resistant Candida albicans DSY3606 containing tac1delta/delta ERG11-1/ERG11-1 (TAC1-5) genotype by EUCAST standards based broth microdilution method sCandida albicans DSY294
Candida albicans [20] = assay: Antibacterial activity against Fluconazole resistant Candida albicans DSY3606 containing tac1delta/delta ERG11-1/ERG11-1 (TAC1-5) genotype infected in BALB/c mouse assessed as reduction in kidney microbial burden administered intraperitoneally 1 hr post bacterial challenge measured 3 days post infection; how it was run: as §2
Candida albicans [21] = assay: Antibacterial activity against Fluconazole resistant Candida albicans DSY296 overexpressing multidrug transporter gene CDR1 and CDR2 and containing ERG11 G464S mutation containing CIp10 to restore URA3 function infected in BALB/c mouse administered intraperitoneally 1 hr post bacterial challenge measured 3 days post infection; how it was run: as §4
Candida albicans [22] = assay: Antibacterial activity against Fluconazole resistant Candida albicans DSY3752 containing (TAC1-5/TAC1-5 ERG11-1/ERG11-1) genotype by EUCAST standards based broth microdilution method; how it was run: as §1
Candida albicans [23] = assay: Antibacterial activity against Fluconazole resistant Candida albicans DSY3083 containing tac1delta/delta genotype by EUCAST standards based broth microdilution method; how it was run: as §1
Candida albicans [24] = assay: Antibacterial activity against Fluconazole resistant Candida albicans DSY3083 containing tac1delta/delta genotype by EUCAST standards based broth microdilution method sCandida albicans DSY294
Candida albicans [25] = assay: […] activity against Fluconazole resistant Candida albicans DSY3706 containing tac1delta/delta ERG11-1/ERG11-1 genotype by EUCAST standards based broth microdilution method sCandida albicans DSY294
Candida albicans [26] = assay: Antibacterial activity against azole-susceptible Candida albicans DSY294 containing CIp10 to restore URA3 function infected in BALB/c mouse administered intraperitoneally 1 hr post bacterial challenge measured 3 days post infection; how it was run: as §4
Candida albicans [27] = assay: Antibacterial activity against Fluconazole resistant Candida albicans DSY3606 containing tac1delta/delta ERG11-1/ERG11-1 (TAC1-5) genotype infected in BALB/c mouse administered intraperitoneally 1 hr post bacterial challenge measured 3 days post infection; how it was run: as §4
Candida albicans [28] = assay: Antibacterial activity against azole-susceptible Candida albicans DSY294 by EUCAST standards based broth microdilution method; how it was run: as §1
Candida albicans [29] = assay: Antibacterial activity against azole-susceptible Candida albicans DSY294 containing CIp10 to restore URA3 function infected in BALB/c mouse assessed as effect on infection outcome score administered intraperitoneally 1 hr post bacterial challenge measured 3 days post infection; how it was run: as §3
Candida albicans [30] = assay: Antibacterial activity against Fluconazole resistant Candida albicans DSY3083 containing tac1delta/delta genotype containing CIp10 to restore URA3 function infected in BALB/c mouse administered intraperitoneally 1 hr post bacterial challenge measured 3 days post infection; how it was run: as §4
Candida albicans [31] = assay: Antibacterial activity against Fluconazole resistant Candida albicans DSY3706 containing tac1delta/delta ERG11-1/ERG11-1 genotype by EUCAST standards based broth microdilution method; how it was run: as §1
Candida albicans [32] = assay: Antibacterial activity against Fluconazole resistant Candida albicans DSY3706 containing tac1delta/delta ERG11-1/ERG11-1 genotype infected in BALB/c mouse assessed as weight change administered intraperitoneally 1 hr post bacterial challenge measured 3 days post infection; how it was run: as §5
Candida albicans [33] = assay: […] activity against Fluconazole resistant Candida albicans DSY3606 containing tac1delta/delta ERG11-1/ERG11-1 (TAC1-5) genotype infected in BALB/c mouse assessed as weight change administered intraperitoneally 1 hr post […] measured 3 days post infection
Candida albicans [34] = assay: Antibacterial activity against Fluconazole resistant Candida albicans DSY3604 containing tac1delta/delta ERG11-1/ERG11-5 genotype by EUCAST standards based broth microdilution method; how it was run: as §1
Candida albicans [35] = assay: […] activity against Fluconazole resistant Candida albicans DSY296 overexpressing multidrug transporter gene CDR1 and CDR2 and containing ERG11 G464S mutation by EUCAST standards based broth microdilution method relative to wildtype sCandida albicans DSY294

| SMILES | MIC (Candida albicans [1]) [µg/mL] | MIC (Candida albicans [3]) [µg/mL] | fold change (FC) (Candida albicans [4]) | fold change (FC) (Candida albicans [6]) | MIC (Candida albicans [9]) [µg/mL] | fold change (FC) (Candida albicans [18]) | fold change (FC) (Candida albicans [19]) | MIC (Candida albicans [22]) [µg/mL] | MIC (Candida albicans [23]) [µg/mL] | fold change (FC) (Candida albicans [24]) | fold change (FC) (Candida albicans [25]) | MIC (Candida albicans [28]) [µg/mL] | MIC (Candida albicans [31]) [µg/mL] | MIC (Candida albicans [34]) [µg/mL] | fold change (FC) (Candida albicans [35]) | further results |
| --- | --- | --- | --- | --- | --- | --- | --- | --- | --- | --- | --- | --- | --- | --- | --- | --- |
| OC(Cn1cncn1)(Cn1cncn1)c1ccc(F)cc1F [FLUCONAZOLE] | 0.25 (≈ 0.816 µM) | 64 (≈ 209 µM) | 16 | 8 | 4 (≈ 13.1 µM) | 1 | 16 | 4 (≈ 13.1 µM) | 4 (≈ 13.1 µM) | 16 | 1 | 0.25 (≈ 0.816 µM) | 0.25 (≈ 0.816 µM) | 2 (≈ 6.53 µM) | – | MIC (Candida albicans [2]): 3.5 µg/mL; MIC (Candida albicans [5]): 10 µg/mL; MIC (Candida albicans [7]): 120 µg/mL (≈ 392 µM); MIC (Candida albicans [8]): 10 µg/mL; MIC (Candida albicans [10]): 200 µg/mL (≈ 653 µM); MIC (Candida albicans [11]): 3.5 µg/mL (≈ 11.4 µM); MIC (Candida albicans [12]): 120 µg/mL (≈ 392 µM); MIC (Candida albicans [13]): 10 µg/mL (≈ 32.7 µM); MIC (Candida albicans [14]): 10 µg/mL (≈ 32.7 µM); MIC (Candida albicans [15]): 1 µg/mL (≈ 3.27 µM); MIC (Candida albicans [16]): 3.5 µg/mL (≈ 11.4 µM); MIC (Candida albicans [17]): > 200 µg/mL; MIC (Candida albicans [20]): 120 µg/mL; MIC (Candida albicans [21]): 200 µg/mL (≈ 653 µM); MIC (Candida albicans [26]): 3.5 µg/mL (≈ 11.4 µM); MIC (Candida albicans [27]): 120 µg/mL (≈ 392 µM); MIC (Candida albicans [29]): 3.5 µg/mL (≈ 11.4 µM); MIC (Candida albicans [30]): 10 µg/mL (≈ 32.7 µM); MIC (Candida albicans [32]): 1 µg/mL (≈ 3.27 µM); MIC (Candida albicans [33]): 120 µg/mL (≈ 392 µM) |
| CCC(C)n1ncn(-c2ccc(N3CCN(c4ccc(OCC5COC(Cn6cncn6)(c6ccc(Cl)cc6Cl)O5)cc4)CC3)cc2)c1=O (centres undefined) [ITRACONAZOLE] | 0.031 (≈ 0.0439 µM) | 0.25 (≈ 0.354 µM) | 16 | 2 | 0.125 (≈ 0.177 µM) | 2 | 8 | 0.25 (≈ 0.354 µM) | 0.031 (≈ 0.0439 µM) | 2 | 1 | 0.0156 (≈ 0.0221 µM) | 0.0156 (≈ 0.0221 µM) | 0.031 (≈ 0.0439 µM) | 16 | – |
| CC[C@@H]([C@H](C)O)n1ncn(-c2ccc(N3CCN(c4ccc(OC[C@@H]5CO[C@@](Cn6cncn6)(c6ccc(F)cc6F)C5)cc4)CC3)cc2)c1=O [POSACONAZOLE] | 0.031 (≈ 0.0442 µM) | 0.25 (≈ 0.357 µM) | 8 | 1 | 0.25 (≈ 0.357 µM) | 1 | 8 | 0.25 (≈ 0.357 µM) | 0.031 (≈ 0.0442 µM) | 1 | 1 | 0.0312 (≈ 0.0445 µM) | 0.031 (≈ 0.0442 µM) | 0.031 (≈ 0.0442 µM) | 8 | – |
| C[C@@H](c1ncncc1F)[C@](O)(Cn1cncn1)c1ccc(F)cc1F [VORICONAZOLE] | 0.0078 (≈ 0.0223 µM) | 2 (≈ 5.73 µM) | 16 | 8 | 0.125 (≈ 0.358 µM) | 1 | 16 | 0.125 (≈ 0.358 µM) | 0.125 (≈ 0.358 µM) | 16 | 1 | 0.0078 (≈ 0.0223 µM) | 0.0078 (≈ 0.0223 µM) | 0.0625 (≈ 0.179 µM) | 256 | – |
